Values joined by “and” are separate entries in the source; they are usually repeats but may differ in a detail not shown here. Identical values can stand only once. Like-named read-outs stand apart in the source and are kept apart here. One block for each compound: values may come before it.
Assays:
D2 receptors [1] = assay: Fractional receptor occupancy from saturation binding isotherm; conditions: rat striatum; for receptors labeled: derived from saturation binding isotherm
Procedure, shortened: (§1)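 Computed occupancy fractions for rat striatum D2 or D3 receptors use the mass-action isotherm B/Bmax = L/(L+Kd). L is 4 nM for the tritiated test radioligand and 10 nM for tritiated raclopride. Kd values come from saturation binding to rat D2L/D3 receptors expressed in Sf9 cell membranes. The test radioligand Kd was taken from earlier work.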

human hD3 receptors [2] = molecular target: T1, human hD3 receptors (Homo sapiens, UniProt P35462); assay: Saturation; conditions: hD3 in HEK cells, saturation binding, mean ± S.E.M n = 3
T1 sequence (P35462 whole entry): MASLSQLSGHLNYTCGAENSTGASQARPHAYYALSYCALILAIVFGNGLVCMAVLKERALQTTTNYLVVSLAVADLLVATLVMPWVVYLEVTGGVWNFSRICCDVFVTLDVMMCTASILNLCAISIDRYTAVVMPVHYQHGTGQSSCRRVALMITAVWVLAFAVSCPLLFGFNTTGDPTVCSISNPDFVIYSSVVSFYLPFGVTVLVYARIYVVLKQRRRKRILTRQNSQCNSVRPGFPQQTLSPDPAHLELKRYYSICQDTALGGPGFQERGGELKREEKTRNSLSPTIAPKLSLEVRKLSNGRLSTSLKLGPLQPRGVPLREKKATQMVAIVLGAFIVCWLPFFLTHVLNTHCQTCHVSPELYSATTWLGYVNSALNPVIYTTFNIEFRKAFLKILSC

D3 receptors [3] = assay: Fractional receptor occupancy from saturation binding isotherm; conditions: rat striatum; for receptors labeled: derived from saturation binding isotherm
Procedure, shortened: as §1

D2 plus D3 receptors [4] = format: binding, Sprague-Dawley rat; conditions: rat striatum, n = 30
Procedure, shortened: (§2)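 Brains from male rhesus monkey (5 kg, 6 years) and male Sprague-Dawley rats (~500 g, 5 months) were flash frozen, and 20 μm coronal sections were cut. Sections were incubated 30 min with 4 nM tritiated test radioligand or 10 nM [3H]raclopride, ±1 μM S(−)-eticlopride for nonspecific binding. Sections were rinsed five times in ice-cold buffer, then imaged 24 h on a gaseous beta imager and calibrated against tritium standards. Reported as mean ± S.E.M (monkey n = 8, rat n = 30).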

D3 receptors [5] = assay: Fractional receptor occupancy from saturation binding isotherm; conditions: monkey striatum; for receptors labeled: derived from saturation binding isotherm
Procedure, shortened: (§3)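 Calculated rather than measured: the fraction of D2 or D3 receptors occupied in monkey striatum comes from B/Bmax = L/(L+Kd). L is 4 nM for the tritiated test radioligand or 10 nM for tritiated raclopride. Kd values are from saturation binding to cloned human D2L/D3 receptors expressed in HEK cells. The test radioligand Kd values were taken from earlier work.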

rat rD3 receptors [6] = molecular target: T2, rat rD3 receptors (Rattus norvegicus, UniProt P19020); assay: Saturation; conditions: rD3 in Sf9 cells, saturation binding, mean ± S.E.M n = 3
T2 sequence (P19020 whole entry): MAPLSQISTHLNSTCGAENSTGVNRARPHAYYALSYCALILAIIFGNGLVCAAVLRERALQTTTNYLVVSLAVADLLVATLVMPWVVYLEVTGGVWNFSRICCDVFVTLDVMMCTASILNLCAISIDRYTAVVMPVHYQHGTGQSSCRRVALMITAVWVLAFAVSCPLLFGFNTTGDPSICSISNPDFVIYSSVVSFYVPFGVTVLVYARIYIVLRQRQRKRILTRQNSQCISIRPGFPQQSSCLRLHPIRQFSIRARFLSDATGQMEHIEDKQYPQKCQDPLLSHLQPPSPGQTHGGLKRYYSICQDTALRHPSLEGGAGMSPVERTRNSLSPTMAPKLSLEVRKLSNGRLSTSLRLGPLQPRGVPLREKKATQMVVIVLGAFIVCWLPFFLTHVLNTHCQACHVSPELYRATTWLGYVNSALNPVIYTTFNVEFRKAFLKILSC

D2 receptors [7] = assay: Fractional receptor occupancy from saturation binding isotherm; conditions: monkey striatum; for receptors labeled: derived from saturation binding isotherm
Procedure, shortened: as §3

D2 plus D3 receptors [8] = format: binding, rhesus monkey; conditions: n = 8; for B2 apparent receptor binding density: 10 nM radioligand; for B1 apparent receptor binding density: 4 nM radioligand
Procedure, shortened: as §2

human hD2L receptors = human hD2L receptors (Homo sapiens, UniProt P14416); conditions: hD2L in HEK cells, saturation binding, mean ± S.E.M n = 3; ref Xu et al. (2009); cited from earlier work
Chain of human hD2L receptors (P14416 whole entry): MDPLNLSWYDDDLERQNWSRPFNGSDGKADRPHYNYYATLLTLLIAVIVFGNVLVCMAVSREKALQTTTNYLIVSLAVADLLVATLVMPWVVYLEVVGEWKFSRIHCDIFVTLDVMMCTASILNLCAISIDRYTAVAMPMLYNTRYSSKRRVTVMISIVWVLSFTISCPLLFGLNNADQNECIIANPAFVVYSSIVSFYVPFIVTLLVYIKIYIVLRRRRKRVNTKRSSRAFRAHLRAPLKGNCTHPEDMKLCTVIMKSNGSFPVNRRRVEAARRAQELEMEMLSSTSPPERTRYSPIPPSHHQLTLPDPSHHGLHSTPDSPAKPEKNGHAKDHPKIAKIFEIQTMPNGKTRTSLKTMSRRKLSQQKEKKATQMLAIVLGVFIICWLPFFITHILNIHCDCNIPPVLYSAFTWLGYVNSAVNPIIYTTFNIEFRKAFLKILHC

human hD3 receptors [9] = molecular target: T1, human hD3 receptors; conditions: cited from earlier work
rat rD2L receptors = rat rD2L receptors (Rattus norvegicus, UniProt P61169); conditions: rD2L in Sf9 cells, saturation binding, mean ± S.E.M n = 3; ref Xu et al. (2009); cited from earlier work
Chain of rat rD2L receptors (P61169 whole entry): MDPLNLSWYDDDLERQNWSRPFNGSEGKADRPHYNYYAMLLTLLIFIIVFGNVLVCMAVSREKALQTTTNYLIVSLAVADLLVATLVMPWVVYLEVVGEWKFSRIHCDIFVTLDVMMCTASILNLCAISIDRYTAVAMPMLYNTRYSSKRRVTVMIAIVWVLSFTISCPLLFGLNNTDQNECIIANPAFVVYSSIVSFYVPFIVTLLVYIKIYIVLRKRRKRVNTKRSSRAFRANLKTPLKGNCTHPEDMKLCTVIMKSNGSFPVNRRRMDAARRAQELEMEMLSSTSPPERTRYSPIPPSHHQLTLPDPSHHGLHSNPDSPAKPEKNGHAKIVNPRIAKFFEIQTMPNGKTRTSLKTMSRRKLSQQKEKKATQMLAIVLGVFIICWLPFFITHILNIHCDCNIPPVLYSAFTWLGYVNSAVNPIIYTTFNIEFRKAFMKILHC

rat rD3 receptors [10] = molecular target: T2, rat rD3 receptors; conditions: cited from earlier work
D3 receptors [11] = molecular target: D3 receptors (Rattus norvegicus, UniProt P19020); assay: Scatchard analysis of autoradiography binding to rat brain sections; design: species or system Sprague-Dawley rat
Chain of D3 receptors (Rattus norvegicus, UniProt P19020) (P19020 whole entry): as the sequence (P19020 whole entry) above

[12] = 10 nM, from Eq. 2 with Kd of Table I
[13] = 4 nM, from Eq. 2 with Kd of Table I

Structure (SMILES): CCN1CCC[C@H]1CNC(=O)c1c(O)c(Cl)cc(Cl)c1OC (racemic) [[^3H]raclopride, reference compound]
receptors labeled (D2 receptors [1]; 10 nM): 60%
a2, receptor occupancy fraction (D2 receptors [1]; [12]): 0.6
Kd (human hD3 receptors [2]): 18 ± 1 nM
receptors labeled (D3 receptors [3]; 10 nM): 37%
b2, receptor occupancy fraction (D3 receptors [3]; [12]): 0.37
B2 apparent receptor binding density (D2 plus D3 receptors [4]; 10 nM radioligand): 145 fmol/mg tissue and 145 ± 4 fmol/mg tissue
receptors labeled (D3 receptors [5]; 10 nM): 36%
b2, receptor occupancy fraction (D3 receptors [5]; [12]): 0.36
Kd (rat rD3 receptors [6]): 17.1 ± 1.7 nM
receptors labeled (D2 receptors [7]; 10 nM): 86%
a2, receptor occupancy fraction (D2 receptors [7]; [12]): 0.86
B2 apparent receptor binding density (D2 plus D3 receptors [8]; rhesus caudate): 318 fmol/mg tissue and 318 ± 17 fmol/mg tissue
B2 apparent receptor binding density (D2 plus D3 receptors [8]; rhesus putamen): 345 fmol/mg tissue and 345 ± 23 fmol/mg tissue

receptors labeled (D2 receptors [1]; 4 nM): 2%
a1, receptor occupancy fraction (D2 receptors [1]; [13]): 0.02
receptors labeled (D3 receptors [3]; 4 nM): 50%
b1, receptor occupancy fraction (D3 receptors [3]; [13]): 0.5
receptors labeled (D3 receptors [5]; 4 nM): 78%
b1, receptor occupancy fraction (D3 receptors [5]; [13]): 0.78
receptors labeled (D2 receptors [7]; 4 nM): 5%
a1, receptor occupancy fraction (D2 receptors [7]; [13]): 0.05
Kd (D3 receptors [11]): 3.4 nM
Structure (SMILES): COc1ccccc1N1CCN(CCCCNC(=O)c2ccc(N(C)C)cc2)CC1 [[^3H]WC-10, 4-(dimethylamino)-N-(4-(4-(2-methoxyphenyl)piperazin-1-yl)butyl)benzamide]
Kd (human hD2L receptors): 76 ± 4 nM
B1 apparent receptor binding density (D2 plus D3 receptors [4]; 4 nM radioligand): 38 fmol/mg tissue and 38 ± 2 fmol/mg tissue
Kd (human hD3 receptors [9]; hD3 in HEK cells, saturation binding, mean ± S.E.M n = 3, ref Xu et al. (2009)): 1.2 nM and 1.16 nM
D2L/D3 (Kd ratio) (human hD3 receptors [9]; human receptors in HEK cells, ref Xu et al. (2009)): 65.5
fold higher affinity to human HEK D3 than to HEK D2L receptors (human hD3 receptors [9]; ref Xu et al., 2009): 66 fold
Kd (rat rD2L receptors): 158 ± 8.3 nM
Kd (rat rD3 receptors [10]; rD3 in Sf9 cells, saturation binding, mean ± S.E.M n = 3, ref Xu et al. (2009)): 3.9 nM and 3.94 nM
D2L/D3 (Kd ratio) (rat rD3 receptors [10]; rat receptors in Sf9 cells, ref Xu et al. (2009)): 40.1
fold higher affinity to rat Sf9 rD3 than to rat Sf9 rD2L receptors (rat rD3 receptors [10]; ref Xu et al., 2009): 40 fold
fold lower affinity to rat Sf9 rD3 than to human HEK D3 receptors (rat rD3 receptors [10]; ref Xu et al., 2009): 3 fold
B1 apparent receptor binding density (D2 plus D3 receptors [8]; rhesus anterior caudate): 125 fmol/mg tissue and 125 ± 3 fmol/mg tissue
B1 apparent receptor binding density (D2 plus D3 receptors [8]; rhesus putamen): 141 fmol/mg tissue and 141 ± 4 fmol/mg tissue

Source: publication PMC3583018 (Synapse (New York, N.Y.), 2010)
